15 compounds from ChEMBL document CHEMBL1149129, “Design and synthesis of 3'- and 5'-O-(3-benzenesulfonylfuroxan-4-yl)-2'-deoxyuridines: biological evaluation as hybrid nitric oxide donor-nucleoside anticancer agents” (2004) can be followed below.

A short description of assay [1]: In vitro percent nitric oxide released from the test compound was determined as the percent of nitrite (NO2-) produced in phosphate buffered saline at 16 hr. It is filed as functional. The gist of the method:
(§1)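 Compound (2 mM solution) in 0.1 M phosphate buffer, pH 7.4, without L-cysteine was incubated at 37 °C for 1 or 16 h in the absence of air. It was then exposed to air for 10 min at 25 °C and mixed with an equal volume of Griess reagent (sulfanilamide/N-naphthylethylenediamine). A540 was read after 10 min. Percent NO, as nitrite, came from a 0–100 µM sodium nitrite standard curve (±SEM, n = 3).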

In the next assay the test system is KBALB cell line. Nature of the assay: In vitro cell cytotoxicity was determined against KBALB cell line. It counts as functional. The conditions noted are these: Mus musculus. A digest of the protocol: (§2)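 Murine KBALB or KBALB-STK cells, or Hs578Bst human fibroblasts, were grown in complete DMEM with 10% FBS and seeded at 8×10^2 cells/well. After 24 h at 37 °C in 5% CO2, compound in medium was added for 3 days. MTT was added for 4 h, formazan dissolved in DMSO, and blank-corrected A540 read. CC50 is 50% of control A540 (mean, n = 6).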

Assay [2] in a line: In vitro percent nitric oxide released from the test compound was determined as the percent of nitrite (NO2-) produced in phosphate buffered saline at 1 hr. It counts as functional. The gist of the method: as §1
The next assay has as its system EMT6. Nature of the assay: In vitro cell cytotoxicity was determined against EMT-6 cell line. To be noted: Mus musculus. It is filed as functional. A digest of the protocol: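 Murine EMT-6 cells in complete Waymouth medium with 12.5% FBS were plated at 8×10^2 cells/well and preincubated 24 h (37 °C, 5% CO2). Compound in medium was then given for 3 days. MTT reduction was measured over 4 h, with DMSO solubilization and blank-corrected absorbance at 540 nm. CC50 is the concentration reducing A540 to 50% of control (mean, n = 6).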

Assay [3] is described as follows: In vitro percent nitric oxide released from the test compound was determined as the percent of nitrite (NO2-) produced in the present of L-cysteine in Phosphate buffer saline at 16 hr. It is filed as functional. The gist of the method: (§3)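 Equal volumes of 0.2 mM compound and freshly prepared 3.6 mM L-cysteine, each in 0.1 M phosphate buffer, pH 7.4, were mixed and incubated at 37 °C for 1 or 16 h in the absence of air. After 10 min air exposure at 25 °C, an equal volume of Griess reagent was added and A540 read after 10 min. Nitrite was quantified against a 0–100 µM NaNO2 curve (±SEM, n = 3).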

A short description of assay [4]: In vitro percent nitric oxide released from the test compound was determined as the percent of nitrite (NO2-) produced in the present of L-cysteine in Phosphate buffer saline at 1 hr. It counts as functional. The gist of the method:
as §3

Assay [5] has as its system 143B. Kind of assay: In vitro cell cytotoxicity was determined against 143B cell line. It is filed as functional. To be noted: Homo sapiens. A digest of the protocol:
(§4)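 Human 143B or 143B-LTK cells were grown in complete MEME with 10% FBS and seeded at 8×10^2 cells/well. After 24 h at 37 °C in 5% CO2, compound in medium was added and cells were incubated 3 days. Viability was read by MTT (4 h), with formazan dissolved in DMSO and A540 corrected for blanks. CC50 is the concentration cutting A540 to 50% of control (mean, n = 6).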

For the next assay, the system named is KBALB-STK. Nature of the assay: In vitro cell cytotoxicity was determined against KBALB-STK cell line. It is filed as functional. To be noted: Mus musculus. The gist of the method:
as §2

The subject of assay [6] is 143B. Kind of assay: In vitro cell cytotoxicity was determined against 143B-LTK cell line. It counts as functional. The conditions noted are these: Homo sapiens. The gist of the method: as §4
For the next assay, the system named is Hs578Bst (Homo sapiens). Kind of assay: In vitro cell cytotoxicity was determined against Hs 578.Bst cell line.

A word on the CC50: it is the concentration at which the toxic effect on the cells reaches its halfway point. Low values mean greater toxicity to the cells, high ones lower toxicity to the cells.

Turning to `Cc1cn([C@H]2C[C@H](O)[C@@H](COc3no[n+]([O-])c3S(=O)(=O)c3ccccc3)O2)c(=O)[nH]c1=O`, the NO release in assay [1] is 2.2%; in assay [2] it was 2.2%; in assay [3], 36.8%; in [4] it was 20.9%. Besides, the CC50 in the assay with KBALB cell line turned out to be 2800 nM; in the assay on EMT6 it was 2000 nM; in the assay with 143B [5], 3.6 µM; with KBALB-STK it was 4.8 µM; in the assay on 143B [6], 5.6 µM; in the assay on Hs578Bst (Homo sapiens), 6.8 µM.

Regarding `Cc1cn([C@H]2C[C@H](O)[C@@H](CO)O2)c(=O)[nH]c1=O` [DOXRIBTIMINE], the CC50 was 970000 nM in the assay on KBALB cell line, 600 µM with 143B [5], 650 µM in the assay on KBALB-STK and 700 µM in the assay with 143B [6].

On to `O=c1ccn([C@H]2C[C@H](O)[C@@H](COc3no[n+]([O-])c3S(=O)(=O)c3ccccc3)O2)c(=O)[nH]1`, for which the NO release turned out to be 0.2% in [1], 1.5% in assay [2], 77.9% in [3] and 46% in assay [4]. Moreover, the CC50 in the assay with KBALB cell line was 4600 nM; in the assay on EMT6, 750 nM; in the assay on 143B [5], 3.3 µM; in the assay on KBALB-STK, 5.4 µM; in the assay with 143B [6] it was 6.3 µM; with Hs578Bst (Homo sapiens) it was 4.8 µM.

With `O=c1[nH]c(=O)n([C@H]2C[C@H](O)[C@@H](COc3no[n+]([O-])c3S(=O)(=O)c3ccccc3)O2)cc1F`, the NO release stood at 0.7% in assay [1], 0.8% in [2], 68.7% in [3] and 41.6% in assay [4]. Moreover, the CC50 in the assay on KBALB cell line amounted to 48 nM; in the assay on EMT6, 60 nM; in the assay on 143B [5], 3.2 µM; in the assay with KBALB-STK, 0.06 µM; with 143B [6], 2 µM; in the assay on Hs578Bst (Homo sapiens), 0.076 µM.

As for `O=c1[nH]c(=O)n([C@H]2C[C@H](O)[C@@H](CO)O2)cc1F` [FLOXURIDINE], the values for the CC50 in the assay with KBALB cell line and in the assay on KBALB-STK were 95000 nM and 100 µM, respectively.

On to `O=[N+]([O-])O[C@H]1CO[C@H]2[C@@H]1OC[C@H]2O[N+](=O)[O-]` [ISOSORBIDE DINITRATE], for which the NO release came to 24% in [1], 3.5% in [2], 2.6% in assay [3] and 1.9% in assay [4]. The CC50 in the assay with KBALB cell line came to 97000 nM; in the assay with EMT6, 380000 nM; with 143B [5], 7000 µM; in the assay on KBALB-STK, 10 µM; in the assay on 143B [6], 7400 µM.

With `Cc1cn([C@H]2C[C@H](Oc3no[n+]([O-])c3S(=O)(=O)c3ccccc3)[C@@H](CO)O2)c(=O)[nH]c1=O`, the NO release in [1] is 0.4%; in assay [2], 1.4%; in [3] it was 77.3%; in assay [4], 39.5%. The CC50 was determined as 560 nM with KBALB cell line; 2400 nM with EMT6; 0.72 µM in the assay on 143B [5]; 1 µM in the assay with KBALB-STK; 0.88 µM with 143B [6]; 2 µM with Hs578Bst (Homo sapiens).

Take `O=c1[nH]c(=O)n([C@H]2C[C@H](O)[C@@H](CO)O2)cc1I` [IDOXURIDINE]: the CC50 in the assay on KBALB cell line came out at 0.06 nM; in the assay on EMT6 it was 0.009 nM; in the assay on 143B [5], 90 µM; in the assay on KBALB-STK, 8.8e-05 µM; with 143B [6], 100 µM.

Take `O=S(=O)(c1ccccc1)c1no[n+]([O-])c1S(=O)(=O)c1ccccc1`: the NO release in assay [1] came to 0.4%; in [2], 0.2%; in [3], 38.8%; in [4], 22.7%. The CC50 came out at 520 nM with KBALB cell line; 100 nM with EMT6; 0.04 µM in the assay on 143B [5]; 0.6 µM in the assay with KBALB-STK; 0.028 µM in the assay with 143B [6]; 0.1 µM in the assay on Hs578Bst (Homo sapiens).

For `O=c1[nH]c(=O)n([C@H]2C[C@H](O)[C@@H](COc3no[n+]([O-])c3S(=O)(=O)c3ccccc3)O2)cc1I`, the NO release was 9.9% in assay [1], 9.8% in assay [2], 71.9% in [3] and 28.3% in assay [4]. The CC50 turned out to be 920 nM with KBALB cell line; 1000 nM in the assay with EMT6; 0.54 µM in the assay on 143B [5]; 0.92 µM in the assay with KBALB-STK; 0.71 µM in the assay with 143B [6]; 0.8 µM in the assay with Hs578Bst (Homo sapiens).

On to `O=c1[nH]c(=O)n([C@H]2C[C@H](Oc3no[n+]([O-])c3S(=O)(=O)c3ccccc3)[C@@H](CO)O2)cc1F`, for which the NO release in assay [1] amounted to 0.2%; in [2], 0.4%; in [3], 73.9%; in assay [4], 41.5%. In addition, the CC50 in the assay on KBALB cell line was 2000 nM; with EMT6, 2000 nM; in the assay with 143B [5], 0.24 µM; in the assay on KBALB-STK, 0.84 µM; in the assay with 143B [6], 0.84 µM; in the assay with Hs578Bst (Homo sapiens) it was 4.4 µM.

In the case of `O=c1[nH]c(=O)n([C@H]2C[C@H](Oc3no[n+]([O-])c3S(=O)(=O)c3ccccc3)[C@@H](CO)O2)cc1I`, the NO release in [1] was 0.4%; in [2], 1.2%; in [3], 74.8%; in [4], 39.8%. The CC50 with KBALB cell line was 380 nM; with EMT6, 80 nM; in the assay with 143B [5] it was 0.56 µM; in the assay on KBALB-STK it was 0.4 µM; with 143B [6], 1.3 µM; in the assay with Hs578Bst (Homo sapiens), 0.8 µM.

Consider `O=c1[nH]c(=O)n([C@H]2C[C@H](Oc3no[n+]([O-])c3S(=O)(=O)c3ccccc3)[C@@H](CO)O2)cc1C(F)(F)F`, for which the NO release in assay [1] stood at 0.4%; in [2] it was 0.3%; in [3], 78.5%; in assay [4], 48.3%. The CC50 with KBALB cell line was found to be 3200 nM; in the assay with EMT6 it was 880 nM; in the assay with 143B [5], 0.52 µM; in the assay on KBALB-STK it was 2 µM; in the assay with 143B [6] it was 0.48 µM; in the assay with Hs578Bst (Homo sapiens), 4.4 µM.

As to `O=c1ccn([C@H]2C[C@H](Oc3no[n+]([O-])c3S(=O)(=O)c3ccccc3)[C@@H](CO)O2)c(=O)[nH]1`, the NO release in [1] came out at 0.2%; in assay [2], 0.9%; in [3], 85.8%; in [4] it was 45.6%. In addition, the CC50 with KBALB cell line came out at 790 nM; in the assay with EMT6, 80 nM; with 143B [5], 0.96 µM; in the assay with KBALB-STK, 1.7 µM; with 143B [6], 2.9 µM; with Hs578Bst (Homo sapiens), 4.8 µM.

Regarding `COc1no[n+]([O-])c1S(=O)(=O)c1ccccc1`, the NO release in assay [1] came out at 1%; in [2] it was 1.1%; in assay [3], 44.8%; in [4] it was 12.3%. The CC50 in the assay with KBALB cell line came out at 480 nM; with EMT6, 560 nM; in the assay with 143B [5], 0.07 µM; in the assay with KBALB-STK it was 0.44 µM; in the assay on 143B [6], 0.32 µM; in the assay with Hs578Bst (Homo sapiens), 0.68 µM.
